# Reference: ChEMBL document CHEMBL2396632 (Bioorg Med Chem Lett, 2013)
# The source made the active and inactive calls. No cut-off for these calls is given here.
# Experiments:
# [1] = target: T1, Calcitonin gene-related peptide type 1 receptor (Homo sapiens, UniProt O60894+Q16602); test: Antagonist activity at human CGRP receptor
# Rattus norvegicus [2] = test: Toxicity in Sprague-Dawley rat assessed as nasal irritation at 75 mg/mL administered intranasally for 7 days; type: organism-based; conditions: in vivo, inhaled_or_intranasal, 168 h
# Summary of the method: (§1)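 Seven-day rat intranasal irritancy study. Dosing at 75 or 175 mg/mL, 12.5 µL/nostril in succinate buffer, giving total doses of 1.875 mg and 4.375 mg. Nasal cavity and respiratory epithelium were examined histologically.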
# Rattus norvegicus [3] = test: Toxicity in Sprague-Dawley rat assessed as nasal irritation at 175 mg/mL administered intranasally for 7 days; type: organism-based; conditions: in vivo, inhaled_or_intranasal, 168 h; summary of the method: as §1
# Rattus norvegicus [4] = test: Toxicity in Sprague-Dawley rat assessed as erosion of olfactory epithelium at 175 mg/mL administered intranasally for 7 days; type: organism-based; conditions: in vivo, inhaled_or_intranasal, 168 h; summary of the method: as §1
# hERG [5] = target: T2, hERG (Homo sapiens, UniProt Q12809); test: Inhibition of human ERG at 10 uM relative to control
# [6] = Permeability of the compound by PAMPA; type: ADME
# Rattus norvegicus [7] = test: Toxicity in Sprague-Dawley rat assessed as neutrophilic inflammation of respiratory epithelium at 175 mg/mL administered intranasally for 7 days; type: organism-based; conditions: in vivo, inhaled_or_intranasal, 168 h; summary of the method: as §1
# [8] = Chemical degradation in succinate buffer at 40 mg/mL after 3 months at pH 6
# [9] = Aqueous solubility of the compound; type: physicochemical; conditions: buffer
# Summary of the method: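 Aqueous solubility of crystalline material, determined at pH 8.5 and at lower pH.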
# [10] = Reversal of CGRP-induced dilation of human intracranial arterial rings assessed as rightward shift of concentration-response curve after 30 mins by Schild plot analysis; type: functional; conditions: 0.5 h
# Cytochrome P450 1A2 = target: T3, Cytochrome P450 1A2 (Homo sapiens, UniProt P05177); test: Inhibition of CYP1A2 (unknown origin) expressed in baculovirus-infected insect cell microsomes assessed as 3-cyano-7-ethoxycoumarin conversion to 7-hydroxy-3-cyanocoumarin after 45 mins by fluorescence assay; type: ADME, Microsome
# T3 sequence (P05177 whole entry): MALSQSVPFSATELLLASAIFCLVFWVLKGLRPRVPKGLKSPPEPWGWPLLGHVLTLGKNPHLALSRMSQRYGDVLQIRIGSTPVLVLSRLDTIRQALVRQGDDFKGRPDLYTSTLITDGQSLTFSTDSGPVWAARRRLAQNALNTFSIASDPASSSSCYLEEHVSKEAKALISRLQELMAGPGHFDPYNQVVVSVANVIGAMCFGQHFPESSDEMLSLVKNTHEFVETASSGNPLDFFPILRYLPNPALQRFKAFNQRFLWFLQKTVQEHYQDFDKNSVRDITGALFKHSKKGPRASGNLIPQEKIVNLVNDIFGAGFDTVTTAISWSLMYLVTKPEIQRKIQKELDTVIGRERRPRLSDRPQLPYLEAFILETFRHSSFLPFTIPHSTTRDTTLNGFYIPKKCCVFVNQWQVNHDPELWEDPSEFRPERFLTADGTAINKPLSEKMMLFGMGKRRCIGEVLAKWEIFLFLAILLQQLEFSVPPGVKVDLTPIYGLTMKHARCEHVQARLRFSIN
# Homo sapiens [11] = organism: Homo sapiens; test: Selectivity ratio for human CGRP receptor over amylin receptor-1 (unknown origin)
# Cytochrome P450 3A4 [12] = target: T4, Cytochrome P450 3A4 (Homo sapiens, UniProt P08684); test: Inhibition of CYP3A4 (unknown origin) expressed in baculovirus-infected insect cell microsomes assessed as benzoylresorufin conversion to resorufin metabolites after 45 mins by fluorescence assay; type: ADME, Microsome
# Rattus norvegicus [13] = test: Toxicity in Sprague-Dawley rat assessed as lesions in nasal olfactory epithelium at => 75 mg/mL administered intranasally for 7 days; type: organism-based; conditions: in vivo, inhaled_or_intranasal, 168 h; summary of the method: as §1
# [14] = target: Calcitonin gene-related peptide type 1 receptor (Homo sapiens) (UniProt Q16602); test: (§2) Displacement of [125I]-CGRP from CGRP receptor in human SK-N-MC cell membranes after 2 hrs by scintillation counting analysis
# [15] = target: T1, Calcitonin gene-related peptide type 1 receptor; test: as §2
# Callithrix jacchus [16] = test: Inhibition of human alphaCGRP-induced increase in facial blood flow in marmoset at 0.03 mg/kg, sc administered 30 mins after human alphaCGRP-challenge measured 60 mins post-dose by laser Doppler flowmetric analysis relative to control; type: functional; conditions: route subcutaneous
# Summary of the method: (§3)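 Anesthetized marmosets received four IV hαCGRP challenges (10 μg/kg) at 45 min intervals (-30, 15, 60, 105 min) to raise facial blood flow, monitored by laser Doppler. Antagonist given SC at 0 min. The first challenge is the pre-dose vehicle baseline, and inhibition at each post-dose challenge is expressed against it.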
# [17] = Fraction unbound in human plasma; type: ADME, cell-free
# Homo sapiens [18] = organism: Homo sapiens; test: Selectivity ratio for human CGRP receptor over adrenomedullin receptor-2 (unknown origin)
# Rattus norvegicus [19] = test: Toxicity in Sprague-Dawley rat assessed as inflammation of olfactory epithelium at 175 mg/mL administered intranasally for 7 days; type: organism-based; conditions: in vivo, inhaled_or_intranasal, 168 h; summary of the method: as §1
# hERG [20] = target: T2, hERG; test: Inhibition of human ERG at 30 uM relative to control
# [21] = Permeability from basolateral to apical side of human Caco2 cells; type: ADME, cell-based; conditions: Caco-2, read-out: permeability
# Homo sapiens [22] = organism: Homo sapiens; test: Selectivity ratio for human CGRP receptor over adrenomedullin receptor-1 (unknown origin)
# [23] = Subcutaneous bioavailability in sc dosed Sprague-Dawley rat; conditions: in vivo
# Callithrix jacchus [24] = test: Inhibition of human alphaCGRP-induced increase in facial blood flow in marmoset at 0.03 mg/kg, sc administered 30 mins after human alphaCGRP-challenge measured 15 mins post-dose by laser Doppler flowmetric analysis relative to control; type: functional; conditions: route subcutaneous; summary of the method: as §3
# [25] = Cmax in intranasally dosed New Zealand White rabbit; type: ADME, organism-based, Oryctolagus cuniculus; set-up: route nasal; conditions: in vivo, inhaled or intranasal
# Summary of the method: (§4)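 Intranasal dosing in rabbit with 10 to 100 mg/mL dosing solutions, then plasma sampling from 5 min to 24 h. Reported values are Cmax, Tmax, and absolute bioavailability for each dosing-solution concentration.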
# Rattus norvegicus [26] = test: Toxicity in Sprague-Dawley rat assessed as ulceration of olfactory epithelium at 175 mg/mL administered intranasally for 7 days; type: organism-based; conditions: in vivo, inhaled_or_intranasal, 168 h; summary of the method: as §1
# [27] = Reversal of CGRP-induced dilation of human intracranial arterial rings; type: functional
# Summary of the method: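 Ex vivo reversal protocol: vessels fully dilated with CGRP, then cumulative addition of antagonist in a 3-point concentration-response. EC50 (concentration giving 50% reversal) estimated by best fit, n = 4 vessels per compound.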
# Cytochrome P450 3A4 [28] = target: T4, Cytochrome P450 3A4; test: Inhibition of CYP3A4 (unknown origin) expressed in baculovirus-infected insect cell microsomes assessed as 7-benzyloxy-4-trifluoromethylcoumarin conversion to 7-hydroxy-4-trifluoromethylcoumarin after 20 mins by fluorescence assay; type: ADME, Microsome
# [29] = Oral bioavailability in intranasally dosed New Zealand White rabbit at 10 mg/mL; type: ADME, organism-based, Oryctolagus cuniculus; conditions: in vivo, other: intranasal; summary of the method: as §4
# Homo sapiens [30] = organism: Homo sapiens; test: Selectivity ratio for human CGRP receptor over human calcitonin receptor
# Rattus norvegicus [31] = test: Toxicity in Sprague-Dawley rat assessed as lesions in respiratory epithelium at => 75 mg/mL administered intranasally for 7 days; type: organism-based; conditions: in vivo, inhaled_or_intranasal, 168 h; summary of the method: as §1
# [32] = Toxicity in sc dosed Sprague-Dawley rat after 10 days; type: organism-based; conditions: in vivo
# Summary of the method: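 Rats were dosed subcutaneously once daily for 10 days at 0.3, 3, 10 and 30 mg/kg/day and assessed for tolerability and signs of systemic toxicity.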
# [33] = Oral bioavailability in mouse; type: ADME, organism-based; conditions: in vivo
# Rattus norvegicus [34] = test: Toxicity in Sprague-Dawley rat assessed as single cell necrosis of respiratory epithelium at 175 mg/mL administered intranasally for 7 days; type: organism-based; conditions: in vivo, inhaled_or_intranasal, 168 h; summary of the method: as §1
# [35] = target: Calcitonin gene-related peptide type 1 receptor (Homo sapiens) (UniProt Q16602); test: Antagonist activity at CGRP receptor in human SK-N-MC cell membranes assessed as inhibition of CGRP-stimulated cAMP production; type: functional, cell-based
# Homo sapiens [36] = organism: Homo sapiens; test: Selectivity ratio for human CGRP receptor over amylin receptor-3 (unknown origin)
# Callithrix jacchus [37] = test: Inhibition of human alphaCGRP-induced increase in facial blood flow in marmoset at 0.03 mg/kg, sc administered 30 mins after human alphaCGRP-challenge measured 105 mins post-dose by laser Doppler flowmetric analysis relative to control; type: functional; conditions: route subcutaneous; summary of the method: as §3
# [38] = Oral bioavailability in cynomolgus monkey; type: ADME, organism-based, Macaca fascicularis; conditions: in vivo
# [39] = Plasma concentration in marmoset at 0.03 mg/kg, sc measured 15 to 105 mins post-dose; type: ADME, organism-based, Callithrix jacchus; set-up: dose 0.03 mg/kg, route subcutaneous; conditions: in vivo
# Summary of the method: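 Total plasma levels were measured in anesthetized marmosets given the antagonist SC at 0 min, sampled over the 15–105 min post-dose period. The animals also received repeated IV hαCGRP (10 μg/kg) challenges for the facial blood flow model.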
# Cytochrome P450 2D6 = Cytochrome P450 2D6 (Homo sapiens, UniProt P10635); test: Inhibition of CYP2D6 (unknown origin) expressed in baculovirus-infected insect cell microsomes assessed as 3-[2-(N,N-diethyl-N-methylamino)ethyl]-7-methoxy-4-methylcoumarin conversion to 3-[2-(N,N-diethylamino)ethyl]-7-hydroxy-4-methylcoumarin after 45 mins by fluorescence assay; type: ADME, Microsome
# [40] = Tmax in intranasally dosed New Zealand White rabbit; type: ADME, organism-based, Oryctolagus cuniculus; conditions: in vivo, inhaled or intranasal; summary of the method: as §4
# [41] = Permeability from apical to basolateral side of human Caco2 cells; type: ADME, cell-based; conditions: Caco-2, read-out: permeability
# Cytochrome P450 2C9 = Cytochrome P450 2C9 (Homo sapiens, UniProt P11712); test: Inhibition of CYP2C9 (unknown origin) expressed in baculovirus-infected insect cell microsomes assessed as 7-methoxy-4-trifluoromethylcoumarin conversion to 7-hydroxy-4-trifluoromethylcoumarin after 45 mins by fluorescence assay; type: ADME, Microsome
# [42] = Oral bioavailability in intranasally dosed New Zealand White rabbit at 100 mg/mL; type: ADME, organism-based, Oryctolagus cuniculus; conditions: in vivo, other: intranasal; summary of the method: as §4
# [43] = Vasoconstriction of human coronary artery up to 10 uM; type: functional, tissue-based
# Cytochrome P450 2C19 = Cytochrome P450 2C19 (Homo sapiens, UniProt P33261); test: Inhibition of CYP2C19 (unknown origin) expressed in baculovirus-infected insect cell microsomes assessed as 3-cyano-7-ethoxycoumarin conversion to 7-hydroxy-3-cyanocoumarin after 45 mins by fluorescence assay; type: ADME, Microsome
# [44] = Plasma concentration in intranasally dosed New Zealand White rabbit after 5 mins; type: ADME, organism-based, Oryctolagus cuniculus; conditions: inhaled or intranasal; summary of the method: as §4
# [45] = Vasoconstriction of human coronary artery; type: functional, tissue-based
# T2 sequence (Q12809 whole entry): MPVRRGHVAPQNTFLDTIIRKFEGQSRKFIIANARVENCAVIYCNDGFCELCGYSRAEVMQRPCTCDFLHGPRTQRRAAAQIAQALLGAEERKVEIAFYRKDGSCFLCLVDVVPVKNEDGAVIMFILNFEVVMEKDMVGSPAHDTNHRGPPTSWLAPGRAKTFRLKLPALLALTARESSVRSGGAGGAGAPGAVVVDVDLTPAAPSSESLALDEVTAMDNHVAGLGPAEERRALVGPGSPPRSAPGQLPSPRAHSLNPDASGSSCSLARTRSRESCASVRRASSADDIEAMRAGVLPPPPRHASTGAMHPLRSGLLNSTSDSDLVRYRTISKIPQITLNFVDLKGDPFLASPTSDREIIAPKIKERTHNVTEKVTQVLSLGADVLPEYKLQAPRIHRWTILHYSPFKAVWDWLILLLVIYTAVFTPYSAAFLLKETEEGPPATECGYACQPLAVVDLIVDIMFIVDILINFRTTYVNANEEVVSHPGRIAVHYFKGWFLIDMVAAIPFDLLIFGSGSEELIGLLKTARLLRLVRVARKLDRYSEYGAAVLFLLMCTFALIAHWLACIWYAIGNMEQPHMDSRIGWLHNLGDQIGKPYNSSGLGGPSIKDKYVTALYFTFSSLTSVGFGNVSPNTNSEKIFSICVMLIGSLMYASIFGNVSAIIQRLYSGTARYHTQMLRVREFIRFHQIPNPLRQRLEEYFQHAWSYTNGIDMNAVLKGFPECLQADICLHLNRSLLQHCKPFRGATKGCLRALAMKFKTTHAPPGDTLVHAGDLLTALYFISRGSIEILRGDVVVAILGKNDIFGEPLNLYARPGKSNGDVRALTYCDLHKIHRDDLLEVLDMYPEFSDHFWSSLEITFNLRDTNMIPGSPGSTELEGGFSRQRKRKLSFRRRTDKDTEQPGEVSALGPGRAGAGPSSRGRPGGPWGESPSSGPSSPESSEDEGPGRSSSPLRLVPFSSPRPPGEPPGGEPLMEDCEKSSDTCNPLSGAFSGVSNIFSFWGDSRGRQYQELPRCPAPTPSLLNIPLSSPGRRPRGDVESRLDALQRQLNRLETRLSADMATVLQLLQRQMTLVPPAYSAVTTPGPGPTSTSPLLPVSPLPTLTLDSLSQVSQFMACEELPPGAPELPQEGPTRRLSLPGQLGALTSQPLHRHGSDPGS
# Chain of Calcitonin gene-related peptide type 1 receptor (Homo sapiens) (Q16602 whole entry): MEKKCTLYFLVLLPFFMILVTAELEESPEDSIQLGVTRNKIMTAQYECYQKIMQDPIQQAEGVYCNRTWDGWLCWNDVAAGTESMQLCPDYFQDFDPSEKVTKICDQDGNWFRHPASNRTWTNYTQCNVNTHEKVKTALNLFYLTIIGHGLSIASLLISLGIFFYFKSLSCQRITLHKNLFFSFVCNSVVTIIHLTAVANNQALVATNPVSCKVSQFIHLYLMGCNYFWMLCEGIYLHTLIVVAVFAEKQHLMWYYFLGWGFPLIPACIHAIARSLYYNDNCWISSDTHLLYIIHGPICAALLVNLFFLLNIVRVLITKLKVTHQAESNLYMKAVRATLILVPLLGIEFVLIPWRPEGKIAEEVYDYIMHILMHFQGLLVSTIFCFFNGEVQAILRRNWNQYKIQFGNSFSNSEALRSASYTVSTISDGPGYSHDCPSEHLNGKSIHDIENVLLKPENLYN
# T1 sequence (Q16602 whole entry, one chain of several): as the sequence (Q16602 whole entry) above
# T4 sequence (P08684 whole entry): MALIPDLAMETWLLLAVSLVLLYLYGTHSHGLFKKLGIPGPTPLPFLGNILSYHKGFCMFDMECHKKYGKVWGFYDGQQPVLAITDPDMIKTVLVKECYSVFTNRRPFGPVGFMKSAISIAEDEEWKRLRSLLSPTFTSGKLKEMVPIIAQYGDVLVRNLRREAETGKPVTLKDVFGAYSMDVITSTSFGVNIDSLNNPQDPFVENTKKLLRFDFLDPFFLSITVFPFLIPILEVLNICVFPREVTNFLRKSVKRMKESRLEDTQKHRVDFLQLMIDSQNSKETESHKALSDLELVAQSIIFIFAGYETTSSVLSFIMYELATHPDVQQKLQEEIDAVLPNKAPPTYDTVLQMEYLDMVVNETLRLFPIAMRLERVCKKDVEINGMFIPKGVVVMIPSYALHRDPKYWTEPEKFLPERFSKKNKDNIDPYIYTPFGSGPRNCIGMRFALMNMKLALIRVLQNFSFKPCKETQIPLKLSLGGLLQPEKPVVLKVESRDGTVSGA
# Chain of Cytochrome P450 2C9 (P11712 whole entry): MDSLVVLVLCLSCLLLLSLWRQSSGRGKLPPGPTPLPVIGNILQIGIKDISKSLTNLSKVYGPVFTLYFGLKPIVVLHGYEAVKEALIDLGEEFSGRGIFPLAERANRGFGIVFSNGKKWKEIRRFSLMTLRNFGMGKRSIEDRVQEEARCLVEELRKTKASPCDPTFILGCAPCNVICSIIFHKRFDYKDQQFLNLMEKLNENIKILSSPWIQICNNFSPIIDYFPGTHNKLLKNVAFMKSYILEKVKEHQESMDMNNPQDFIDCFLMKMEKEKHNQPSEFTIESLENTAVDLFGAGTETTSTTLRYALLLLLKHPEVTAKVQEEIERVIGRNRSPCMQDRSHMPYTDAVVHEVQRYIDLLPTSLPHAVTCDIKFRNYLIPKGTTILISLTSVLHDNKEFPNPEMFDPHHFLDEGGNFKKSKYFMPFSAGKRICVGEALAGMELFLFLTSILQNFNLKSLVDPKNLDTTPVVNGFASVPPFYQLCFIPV
# Chain of Cytochrome P450 2C19 (P33261 whole entry): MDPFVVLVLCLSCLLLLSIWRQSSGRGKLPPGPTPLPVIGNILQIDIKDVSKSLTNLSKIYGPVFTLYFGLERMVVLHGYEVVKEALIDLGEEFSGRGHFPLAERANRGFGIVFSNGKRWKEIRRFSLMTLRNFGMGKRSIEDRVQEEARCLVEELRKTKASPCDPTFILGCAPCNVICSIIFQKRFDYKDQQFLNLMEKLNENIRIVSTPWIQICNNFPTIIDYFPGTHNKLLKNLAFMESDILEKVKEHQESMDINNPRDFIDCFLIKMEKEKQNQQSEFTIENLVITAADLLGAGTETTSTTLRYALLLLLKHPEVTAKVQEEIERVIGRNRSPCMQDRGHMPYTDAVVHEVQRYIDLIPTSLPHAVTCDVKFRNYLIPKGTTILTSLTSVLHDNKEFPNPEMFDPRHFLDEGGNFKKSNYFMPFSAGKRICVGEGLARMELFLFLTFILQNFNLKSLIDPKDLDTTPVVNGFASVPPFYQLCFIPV
# Chain of Cytochrome P450 2D6 (P10635 whole entry): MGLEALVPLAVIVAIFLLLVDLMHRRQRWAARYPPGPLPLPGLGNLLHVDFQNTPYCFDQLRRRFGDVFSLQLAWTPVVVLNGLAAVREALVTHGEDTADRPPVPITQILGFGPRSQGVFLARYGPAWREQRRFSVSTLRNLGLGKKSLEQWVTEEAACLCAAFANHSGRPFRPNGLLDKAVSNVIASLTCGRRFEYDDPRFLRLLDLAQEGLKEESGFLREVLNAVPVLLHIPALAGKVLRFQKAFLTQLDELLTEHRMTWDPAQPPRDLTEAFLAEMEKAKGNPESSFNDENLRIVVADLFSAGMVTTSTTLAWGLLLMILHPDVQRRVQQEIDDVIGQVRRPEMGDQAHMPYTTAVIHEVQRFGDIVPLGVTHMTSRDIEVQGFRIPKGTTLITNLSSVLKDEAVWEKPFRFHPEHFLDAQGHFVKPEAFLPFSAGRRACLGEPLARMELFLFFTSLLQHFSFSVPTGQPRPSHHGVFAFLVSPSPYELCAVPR
structure (smiles),measurement,setting,value
O=C(CN1C(=O)C2(CCCC2)NC[C@H]1c1cc(F)cc(F)c1)Nc1ccc2c(c1)C[C@@]1(C2)C(=O)Nc2ncccc21 [MK3207],Ki,[1],0.021 nM
Cc1cc(C[C@@H](NC(=O)N2CCC(N3Cc4cccc(F)c4NC3=O)CC2)C(=O)N2CCC(N3CCCCC3)CC2)cc2cn[nH]c12,Activity,Rattus norvegicus [2],Toxic
same,Activity,Rattus norvegicus [3],Toxic
Cc1cc(C[C@@H](NC(=O)N2CCC(c3cc4ccccc4[nH]c3=O)CC2)C(=O)N2CCN(C3CCN(C)CC3)CC2)cc2cn[nH]c12 [ZAVEGEPANT],Activity,Rattus norvegicus [4],Toxic
same,inhibition at 10 µM,hERG [5],9.5%
same,permeability,[6],impermeable
same,Activity,Rattus norvegicus [7],Toxic
same,"Degradation % at 2191.5 h, 40 mg/mL",[8],0.3%
same,solubility,[9],> 300 mg/mL
same,Kb,[10],0.091 nM
same,IC50,Cytochrome P450 1A2,> 40000 nM
same,Selectivity ratio,Homo sapiens [11],> 10000
same,IC50,Cytochrome P450 3A4 [12],24000 nM
same,Activity,Rattus norvegicus [13],Toxic
same,inhibition,[14],Dose-dependent effect
same,Ki,[15],0.023 nM
same,inhibition in vivo at 0.03 mg/kg,Callithrix jacchus [16],80%
same,fraction unbound,[17],0.37
same,Selectivity ratio,Homo sapiens [18],> 10000
same,Activity,Rattus norvegicus [19],Toxic
same,inhibition at 30 µM,hERG [20],22%
same,Papp B→A,[21],1.6 ×10⁻⁶ cm/s
same,Selectivity ratio,Homo sapiens [22],> 10000
same,bioavailability,[23],82%
same,Activity,Rattus norvegicus [2],Non-toxic
same,inhibition in vivo at 0.03 mg/kg,Callithrix jacchus [24],48%
same,Cmax,[25],120 nM
same,Activity,Rattus norvegicus [26],Toxic
same,EC50,[27],0.88 nM
same,IC50,Cytochrome P450 3A4 [28],> 40000 nM
same,bioavailability,[29],13%
same,Selectivity ratio,Homo sapiens [30],> 10000
same,Activity,Rattus norvegicus [31],Toxic
same,MTD at 240 h,[32],30 mg/kg/day
same,bioavailability,[33],1.4%
same,Activity,Rattus norvegicus [34],Toxic
same,Kb,[35],0.022 nM
same,Selectivity ratio,Homo sapiens [36],> 10000
same,inhibition in vivo at 0.03 mg/kg,Callithrix jacchus [37],70%
same,bioavailability,[38],0.3%
same,concentration,[39],25 nM
same,IC50,Cytochrome P450 2D6,> 40000 nM
same,Tmax,[40],15 min
same,Papp A→B,[41],1.6 ×10⁻⁶ cm/s
same,Activity,Rattus norvegicus [3],Non-toxic
same,IC50,Cytochrome P450 2C9,> 40000 nM
same,bioavailability,[42],30%
same,Activity,[43],inactive
same,IC50,Cytochrome P450 2C19,> 40000 nM
same,concentration at 5 min,[44],> 10 nM
CNS(=O)(=O)Cc1ccc2[nH]cc(CCN(C)C)c2c1,Activity,[45],Dose-dependent effect
same,EC50,[45],280 nM
